Experimental data taken from ChEMBL document CHEMBL2417469, “Synthesis of novel analogs of 2-pyrazoline obtained from [(7-chloroquinolin-4-yl)amino]chalcones and hydrazine as potential antitumor and antimalarial agents” (Eur J Med Chem, 2013).

Legend:
Type in all cases: functional
ACHN = assay: Cytotoxicity against human ACHN cells after 48 hrs by SRB assay; settings: for CC50: read-out: LC50 (the source's name)
How it was run: (§1)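 NCI 60-cell-line screen. Cells preincubated 24 h at 37 °C, 5% CO2; time-zero plates TCA-fixed. Compounds dissolved in DMSO and tested at five concentrations (100, 10, 1.0, 0.1, 0.01 µM) for 48 h continuous exposure. Adherent cells fixed with cold TCA (10% final), then SRB stained; absorbance at 515 nm. GI50, TGI and LC50 calculated from growth relative to time-zero and untreated controls.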

SK-OV-3 = assay: Cytotoxicity against human SKOV3 cells after 48 hrs by SRB assay; settings: SK-OV-3, 48 h; how it was run: as §1
NCI-H460 = assay: Cytotoxicity against human NCI-H460 cells after 48 hrs by SRB assay; settings: NCI-H460, 48 h; how it was run: as §1
T47D = assay: Cytotoxicity against human T47D cells after 48 hrs by SRB assay
How it was run: (§2)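 NCI 60-cell screen. Cells grew 24 h (37 °C, 5% CO2) before compound was added. Compounds were in DMSO and diluted in medium with gentamicin, then tested at five levels (100, 10, 1.0, 0.1, 0.01 µM) with 48 h continuous exposure. Adherent cells were fixed with TCA (10% final) and stained with 0.4% SRB, absorbance read at 515 nm. A time-zero plate was included. LC50 is the concentration giving 50% loss of protein relative to time zero.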

BT-549 = assay: Cytotoxicity against human BT549 cells after 48 hrs by SRB assay; settings: BT-549, 48 h; how it was run: as §1
NCI/ADR-RES = assay: Cytotoxicity against human NCI/ADR-RES cells after 48 hrs by SRB assay; settings: for CC50: read-out: LC50 (the source's name); how it was run: as §1
A549 = assay: Cytotoxicity against human A549/ATCC cells after 48 hrs by SRB assay; settings: A549, 48 h; for CC50: read-out: LC50 (the source's name); how it was run: as §1
SK-MEL-5 = assay: Cytotoxicity against human SK-MEL-5 cells after 48 hrs by SRB assay; settings: SK-MEL-5, 48 h; how it was run: as §1
LOX IMVI = assay: Cytotoxicity against human LOXIMVI cells after 48 hrs by SRB assay; how it was run: as §1
HOP-92 = assay: Cytotoxicity against human HOP92 cells after 48 hrs by SRB assay; settings: HOP-92, 48 h; how it was run: as §1
SR = assay: Cytotoxicity against human SR cells after 48 hrs by SRB assay; how it was run: as §2
Hs-578T = assay: Cytotoxicity against human Hs578T cells after 48 hrs by SRB assay; how it was run: as §1
NCI-H23 = assay: Cytotoxicity against human NCI-H23 cells after 48 hrs by SRB assay; settings: NCI-H23, 48 h; for CC50: read-out: LC50 (the source's name); how it was run: as §1
OVCAR-3 = assay: Cytotoxicity against human OVCAR3 cells after 48 hrs by SRB assay; settings: OVCAR-3, 48 h; how it was run: as §1
Malme-3M = assay: Cytotoxicity against human MALME-3M cells after 48 hrs by SRB assay; how it was run: as §1
HT-29 = assay: Cytotoxicity against human HT-29 cells after 48 hrs by SRB assay; settings: HT-29, 48 h; how it was run: as §1
KM12 = assay: Cytotoxicity against human KM12 cells after 48 hrs by SRB assay; settings: KM12, 48 h; how it was run: as §1
MCF7 = assay: Cytotoxicity against human MCF7 cells after 48 hrs by SRB assay; settings: MCF7, 48 h; for CC50: read-out: LC50 (the source's name); how it was run: as §1
M14 = assay: Cytotoxicity against human M14 cells after 48 hrs by SRB assay; settings: M14, 48 h; for CC50: read-out: LC50 (the source's name); how it was run: as §1
MDA-MB-435 = assay: Cytotoxicity against human MDA-MB-435 cells after 48 hrs by SRB assay; settings: MDA-MB-435, 48 h; how it was run: as §1
CAKI-1 = assay: Cytotoxicity against human Caki1 cells after 48 hrs by SRB assay; settings: CAKI-1, 48 h; how it was run: as §1
RPMI-8226 = assay: Cytotoxicity against human RPMI8226 cells after 48 hrs by SRB assay; settings: RPMI-8226, 48 h; how it was run: as §1
OVCAR-8 = assay: Cytotoxicity against human OVCAR8 cells after 48 hrs by SRB assay; settings: OVCAR-8, 48 h; how it was run: as §1
MDA-MB-468 = assay: Cytotoxicity against human MDA-MB-468 cells after 48 hrs by SRB assay; settings: MDA-MB-468, 48 h; how it was run: as §1
COLO 205 = assay: Cytotoxicity against human COLO205 cells after 48 hrs by SRB assay; settings: COLO 205, 48 h; how it was run: as §1
SN12C = assay: Cytotoxicity against human SN12C cells after 48 hrs by SRB assay; how it was run: as §1
786-0 = assay: Cytotoxicity against human 786-0 cells after 48 hrs by SRB assay; settings: 786-0, 48 h; how it was run: as §1
HCT-15 = assay: Cytotoxicity against human HCT15 cells after 48 hrs by SRB assay; settings: HCT-15, 48 h; how it was run: as §1
PC-3 = assay: Cytotoxicity against human PC3 cells after 48 hrs by SRB assay; settings: PC-3, 48 h; how it was run: as §1
HOP-62 = assay: Cytotoxicity against human HOP62 cells after 48 hrs by SRB assay; settings: HOP-62, 48 h; how it was run: as §1
UACC-62 = assay: Cytotoxicity against human UACC62 cells after 48 hrs by SRB assay; settings: UACC-62, 48 h; for CC50: read-out: LC50 (the source's name); how it was run: as §2
HL-60(TB) = assay: Cytotoxicity against human HL-60(TB) cells after 48 hrs by SRB assay; settings: HL-60, 48 h; how it was run: as §1
CCRF-CEM = assay: Cytotoxicity against human CCRF-CEM cells after 48 hrs by SRB assay; how it was run: as §1
SK-MEL-28 = assay: Cytotoxicity against human SK-MEL-28 cells after 48 hrs by SRB assay; settings: SK-MEL-28, 48 h; for CC50: read-out: LC50 (the source's name); how it was run: as §1
HCT-116 = assay: Cytotoxicity against human HCT116 cells after 48 hrs by SRB assay; settings: HCT-116, 48 h; how it was run: as §1
NCI-H522 = assay: Cytotoxicity against human NCI-H522 cells after 48 hrs by SRB assay; settings: NCI-H522, 48 h; how it was run: as §1
[1] = read-out: LC50 (the source's name)

## COc1ccc(C2CC(c3ccc(Nc4ccnc5cc(Cl)ccc45)cc3)=NN2C=O)cc1 (stereo not drawn)
ACHN
  GI50: 7.02 µM
  CC50: > 100 µM
SK-OV-3
  GI50: > 100 µM
  LC50 (concentration killing 50% of cells): > 100 µM
NCI-H460
  GI50: > 100 µM
  LC50: > 100 µM
T47D
  GI50: 1.38 µM
  LC50 (concentration giving 50% cell kill relative to time zero): > 100 µM
BT-549
  GI50: 10.9 µM
  LC50 (50% net cell kill vs time zero): > 100 µM
NCI/ADR-RES
  GI50: 7.04 µM
  CC50: > 100 µM
A549
  GI50: 50.3 µM
  CC50: > 100 µM
SK-MEL-5
  GI50: 0.62 µM
  LC50 (concentration killing 50% of cells present at time zero): > 100 µM
LOX IMVI
  GI50: 2.32 µM
  LC50: > 100 µM
HOP-92
  LC50 (concentration killing 50% of cells): > 100 µM
SR
  GI50: 2.83 µM
  LC50: > 100 µM
Hs-578T
  GI50: > 100 µM
  LC50 (50% net cell kill): > 100 µM
NCI-H23
  GI50: 5.06 µM
  CC50: > 100 µM
OVCAR-3
  GI50: 14.5 µM
  LC50: > 100 µM
Malme-3M
  LC50: > 100 µM
HT-29
  GI50: 3.81 µM
  LC50: > 100 µM
KM12
  GI50: 16.5 µM
  LC50 (concentration killing 50% of cells): > 100 µM
MCF7
  GI50: 8.78 µM
  CC50: > 100 µM
M14
  GI50: 7.67 µM
  CC50: > 100 µM
MDA-MB-435
  GI50: 1.72 µM
  LC50: > 100 µM
CAKI-1
  GI50: > 100 µM
  LC50: > 100 µM
RPMI-8226
  GI50: 2.71 µM
  LC50 (concentration killing 50% of cells): > 100 µM
OVCAR-8
  GI50: 69.8 µM
  LC50 (50% net cell kill): > 100 µM
MDA-MB-468
  GI50: 1 µM
  LC50: > 100 µM
COLO 205
  GI50: 3.56 µM
  LC50: > 100 µM
SN12C
  GI50: 12.6 µM
  LC50 (50% net cell kill relative to time zero): > 100 µM
786-0
  GI50: 32 µM
  LC50: > 100 µM
HCT-15
  GI50: 2.97 µM
  LC50 (concentration killing 50% of cells relative to time zero): > 100 µM
PC-3
  GI50: 9.43 µM
  LC50: > 100 µM
HOP-62
  GI50: 43.7 µM
  LC50 (50% lethal concentration): > 100 µM
UACC-62
  GI50: 5.99 µM
  CC50: > 100 µM
HL-60(TB)
  GI50: 2.23 µM
HL-60(TB); [1]
  CC50: > 100 µM
CCRF-CEM
  GI50: 2.71 µM
  LC50 (concentration killing 50% of cells relative to time zero): > 100 µM
SK-MEL-28
  GI50: 20.9 µM
  CC50: > 100 µM
HCT-116
  GI50: 9.97 µM
  LC50: > 100 µM

## COc1cccc2c1C(=O)c1c(O)c3c(c(O)c1C2=O)C[C@@](O)(C(=O)CO)C[C@@H]3O[C@H]1C[C@H](N)[C@H](O)[C@H](C)O1 [DOXORUBICIN]
ACHN
  GI50: 0.08 µM
  CC50: 100 µM
SK-OV-3
  GI50: 0.22 µM
NCI-H460
  GI50: 0.02 µM
T47D
  GI50: 0.06 µM
BT-549
  GI50: 0.23 µM
NCI/ADR-RES
  GI50: 7.16 µM
  CC50: 100 µM
A549
  GI50: 0.06 µM
  CC50: 100 µM
SK-MEL-5
  GI50: 0.08 µM
LOX IMVI
  GI50: 0.07 µM
HOP-92
  GI50: 0.1 µM
SR
  GI50: 0.03 µM
Hs-578T
  GI50: 0.33 µM
NCI-H23
  GI50: 0.15 µM
  CC50: 13.2 µM
OVCAR-3
  GI50: 0.39 µM
Malme-3M
  GI50: 0.12 µM
NCI-H522
  GI50: 0.03 µM
NCI-H522; [1]
  CC50: 2.8 µM
HT-29
  GI50: 0.12 µM
KM12
  GI50: 0.27 µM
MCF7
  GI50: 0.03 µM
  CC50: 51.3 µM
M14
  GI50: 0.18 µM
  CC50: 4.05 µM
MDA-MB-435
  GI50: 0.25 µM
CAKI-1
  GI50: 0.95 µM
RPMI-8226
  GI50: 0.08 µM
OVCAR-8
  GI50: 0.1 µM
MDA-MB-468
  GI50: 0.05 µM
COLO 205
  GI50: 0.18 µM
SN12C
  GI50: 0.07 µM
786-0
  GI50: 0.13 µM
HCT-15
  GI50: 6.46 µM
PC-3
  GI50: 0.32 µM
HOP-62
  GI50: 0.07 µM
UACC-62
  GI50: 0.12 µM
  CC50: 0.74 µM
HL-60(TB)
  GI50: 0.12 µM
CCRF-CEM
  GI50: 0.08 µM
SK-MEL-28
  GI50: 0.21 µM
  CC50: 15.9 µM
HCT-116
  GI50: 0.08 µM
